Measurements from ChEMBL document CHEMBL4041489, “Meroterpenoids and Chalcone-Lignoids from the Roots of Mimosa diplotricha” (J Nat Prod, 2016).

How the values were obtained:
[1] = Inhibition of rat protein farnesyltransferase pretreated for 15 mins followed by dansyl-Gly-Cys-Val-Leu-Ser-OH substrate addition in presence of farnesyl pyrophosphate measured after 30 mins by fluorescence assay
[2] = system: HepG2; assay: Antiproliferative activity against human HepG2 cells measured after 72 hrs by SRB assay; type: functional; settings: HepG2, 72 h
How it was run: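 HepG2 cells from BCRC grown in RPMI 1640 with 10% FBS, nonessential amino acids, penicillin/streptomycin at 37 °C, 5% CO2. Cells were seeded in 10% FBS medium, and a T0 plate was TCA-fixed at 24 h. Compound or DMSO was added for 72 h, then cells were fixed with 10% TCA and stained with 0.4% SRB. Absorbance read at 515 nm; % growth vs T0 and control gave GI50.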

[3] = Inhibition of porcine brain protein farnesyltransferase using p21 ras protein as substrate in presence of [3H]FPP after 1 hr by liquid scintillation counting method; parameters: species or system Sus scrofa

Row | IC50 [1] [µM] | GI50 [2] [µM] | IC50 [3] [µM] | Compound
1 | 7.5 | > 10 |  | COC1=CC(=O)[C@@]2(c3cc(=O)c4ccc(OC)cc4o3)[C@H](C[C@]3(C)[C@@H](C(=O)O)CC=C4[C@H]3CCCC4(C)C)C(C)=CC[C@H]2C1=O
2 | 5 | 8.6 |  | COC1=CC(=O)[C@@]2(c3cc(=O)c4c(O)cc(OC)cc4o3)[C@H](C[C@]3(C)[C@@H](C(=O)O)CC=C4[C@H]3CCCC4(C)C)C(C)=CC[C@H]2C1=O
3 | 5.1 | > 10 |  | COC1=CC(=O)[C@@]2(c3cc(=O)c4c(O)cc(O)cc4o3)[C@H](CC=C(C)[C@@H]2C[C@]2(C)[C@@H](C(=O)O)CC=C3[C@H]2CCCC3(C)C)C1=O
4 | 27.9 | > 10 |  | COC1=CC(=O)[C@@]2(c3cc(=O)c4ccc(O)cc4o3)[C@H](CC=C(C)[C@@H]2C[C@]2(C)[C@@H](C(=O)O)CC=C3[C@H]2CCCC3(C)C)C1=O
5 | 8.5 | > 10 |  | COC1=CC(=O)[C@@]2(c3cc(=O)c4c(O)cc(O)cc4o3)[C@H](C[C@]3(C)[C@@H](C(=O)O)CC=C4[C@H]3CCCC4(C)C)C(C)=CC[C@H]2C1=O
6 | 47 | > 10 |  | COC1=CC(=O)[C@@]2(c3cc(=O)c4ccc(O)cc4o3)[C@H](C[C@]3(C)[C@@H](C(=O)O)CC=C4[C@H]3CCCC4(C)C)C(C)=CC[C@H]2C1=O
7 | 0.1 |  | 0.05 to 0.075 | CSCC[C@H](NC(=O)c1ccc(NC(=O)[C@@H](N)CS)cc1)C(=O)O
